Assay outcomes from PubChem BioAssay.
CHO-K1 Ca antag: nonselective inhibitor or artifact in parental CHO-K1 cells | ATP-induced calcium, Fluo-8 fluorescence | inhibition, % at 3 µM | 0.6% of 360,000 active | AID 602250;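 active = inhibition above a per-plate cutoff, the plate's mean sample inhibition plus 3 SD, cut at about 24% in these data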;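 also: 0% = DMSO plus EC80 ATP and 100% = DMSO alone without ATP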
M1 PAM parental: M1 PAM counterscreen hit in parental CHO-K1 cells | ATP EC20, Fluo-8 calcium fluorescence; 0% at ATP EC20, 100% at ATP max | activation, % at 3 µM | AID 602247 | 0.02% of 360,000 active;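 active = activation above the run cutoff, the mean activation of all test compounds plus 3 SD, cut at about 40% in these data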;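 also: peak over basal fluorescence ratio in a 140 s read after ATP addition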
M1 ag parental: M1 agonist counterscreen hit in parental CHO-K1 cells; Fluo-8 calcium fluorescence; scaled to maximal ATP response, vehicle zero; 0.48% of 360,000 active; activation, % at 3 µM; AID 602248; in the data active = activation above about 15%;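 also: untransfected CHO-K1 host cells lacking M1 receptor as counterscreen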
OX1R antag-1: antagonists of human orexin 1 receptor (OX1R). AID 485270. OX1R-expressing cells, FRET antagonist read-out. 1.8% of 330,000 active. inhibition, % at 6.6 µM. O43613; in the data active = inhibition mostly above about 38%, no sharp cut-off; inactive = mostly below about 40%;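 also: 0% = agonist challenge alone and 100% = reference antagonist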
Target sequence (O43613 whole entry, looked up): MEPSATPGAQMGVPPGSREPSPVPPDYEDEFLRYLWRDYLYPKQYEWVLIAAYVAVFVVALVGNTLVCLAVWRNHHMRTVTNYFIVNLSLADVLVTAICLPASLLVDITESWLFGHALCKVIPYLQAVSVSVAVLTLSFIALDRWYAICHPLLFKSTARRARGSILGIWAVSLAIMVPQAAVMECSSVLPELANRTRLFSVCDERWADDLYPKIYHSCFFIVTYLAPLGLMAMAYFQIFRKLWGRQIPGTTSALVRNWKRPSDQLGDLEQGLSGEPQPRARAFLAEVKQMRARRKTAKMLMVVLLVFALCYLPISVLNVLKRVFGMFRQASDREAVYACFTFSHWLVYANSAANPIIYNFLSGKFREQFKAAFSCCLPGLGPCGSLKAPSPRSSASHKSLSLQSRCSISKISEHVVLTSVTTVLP
OX1R antag-2: human HCRTR1 antagonism. O43613. AID 434989. inhibition, % at 5 µM. 0.43% of 330,000 active. CHO/OX1R cells, Fluo-8 calcium fluorescence, orexin A;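 active = inhibition above its plate's threshold, mean inhibition of all tested compounds on the plate plus 3 SD, cut at about 37% in these data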;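 also: 0% = orexin A challenge wells and 100% = SB-334867-A antagonist wells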
CHO parental Ca: counter-screen: ATP calcium response change in parental CHO cells. parental CHO-K1, ATP-induced calcium, Fluo-8 fluorescence. inhibition, % at 5.6 µM. 0.63% of 330,000 active;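 active = inhibition above that plate's mean sample inhibition plus 3 SD, cut at about 26% in these data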;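 also: 0% = ATP-challenged DMSO wells and 100% = DMSO wells without ATP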
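Measured by: calcium-sensitive Fluo-8 fluorescence / Test system: CHO parental line / Controls: ATP-challenged DMSO wells low, unchallenged DMSO wells high / Measure: % inhibition / Compound: single nominal dose of 5.6 µM per compound / Replicates: single well per compound, no replicates / Reagent: ATP as calcium-mobilizing challenge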
An asterisk follows results filed as active. Sampled rows, rich in hits. Any-hit rate of the full collection: about 2.9%.

For CCN(CC)S(=O)(=O)c1cc(NC(=O)c2ccc(Br)s2)ccc1C the results were CHO-K1 Ca antag 36*, M1 PAM parental -6, M1 ag parental 3, OX1R antag-1 46, OX1R antag-2 7 and CHO parental Ca 15.
Cc1cc(C)c(NC(=O)CSc2nnc(CNC(=O)c3c(F)cccc3Cl)o2)c(C)c1 was read as CHO-K1 Ca antag -12, M1 PAM parental 21, M1 ag parental 3, OX1R antag-1 1, OX1R antag-2 -18 and CHO parental Ca -9.
CCC(Nc1nc(-c2ccccc2)nc2ccccc12)C(=O)O (centres undefined) was read as CHO-K1 Ca antag -2, M1 PAM parental 3, M1 ag parental 0, OX1R antag-1 6, OX1R antag-2 -11 and CHO parental Ca -4.
Screening Cc1cccc(NCCC(=O)c2ccc([N+](=O)[O-])cc2)c1C returned CHO-K1 Ca antag -10, M1 PAM parental 17, M1 ag parental 4, OX1R antag-1 42*, OX1R antag-2 -17 and CHO parental Ca -10.
Screening CC(C)(C)NC(=O)CN(Cc1ccco1)C(=O)CCC(=O)Nc1nccs1 returned CHO-K1 Ca antag 7, M1 PAM parental -19, M1 ag parental 0, OX1R antag-1 13, OX1R antag-2 -20 and CHO parental Ca 2.
For CCCn1c(SCC(=O)N(CC)CC)nnc1-c1ccncc1 the results were CHO-K1 Ca antag -3, M1 PAM parental -3, M1 ag parental 11, OX1R antag-1 15, OX1R antag-2 -15 and CHO parental Ca -9.
CCCC(=O)Nc1ccc(C(=O)NNC(=O)c2cccc([N+](=O)[O-])c2)cc1 was read as CHO-K1 Ca antag -7, M1 PAM parental 19, M1 ag parental 1, OX1R antag-1 31, OX1R antag-2 -11 and CHO parental Ca 1.
Screening Cc1ccc(S(=O)(=O)N(C)c2ccc3sc(C)nc3c2)cc1 returned CHO-K1 Ca antag -3, M1 PAM parental 9, M1 ag parental 13, OX1R antag-1 6, OX1R antag-2 -20 and CHO parental Ca -11.
For COc1cccc(NC(=O)Nc2cccs2)c1 the results were CHO-K1 Ca antag 3, M1 PAM parental 6, M1 ag parental 4, OX1R antag-1 14, OX1R antag-2 -8 and CHO parental Ca -15.
COc1cccc(N2C(=O)CC(N3CCN(CCN=CC4=C(O)CC(C)(C)CC4=O)CC3)C2=O)c1 (centres undefined) was read as CHO-K1 Ca antag 10, M1 PAM parental 12, M1 ag parental 19*, OX1R antag-1 10, OX1R antag-2 -9 and CHO parental Ca -3.
For CCOC(=O)C1CCCN(C(=O)CCCn2nnnc2CN2CCOCC2)C1 (centres undefined) the results were CHO-K1 Ca antag -19, M1 PAM parental 11 and M1 ag parental 1.
For COc1ccc(NC(=O)c2cc3c(Cl)nc4ccccc4c3s2)cc1OC the results were CHO-K1 Ca antag -13, M1 PAM parental 23, M1 ag parental 2, OX1R antag-1 66*, OX1R antag-2 11 and CHO parental Ca -2.
Cc1cc(Br)ccc1OCC(=O)N(Cc1nc(-c2ccccc2)no1)C(C)C was read as CHO-K1 Ca antag -1, M1 PAM parental 0, M1 ag parental 5, OX1R antag-1 56*, OX1R antag-2 37 and CHO parental Ca -18.
For Cc1cc2c(NC(=O)Nc3ccc(C(F)(F)F)cc3)cccc2nn1 the results were CHO-K1 Ca antag 32*, M1 PAM parental -26, M1 ag parental 5, OX1R antag-1 11, OX1R antag-2 -14 and CHO parental Ca -21.
For CN(Cc1ccccc1)S(=O)(=O)c1ccc(NS(=O)(=O)Cc2ccccc2)cc1 the results were CHO-K1 Ca antag 22, M1 PAM parental -9, M1 ag parental 2, OX1R antag-1 44*, OX1R antag-2 42* and CHO parental Ca 40*.
`CC(=O)OC[C@]12CC[C@H]3[C@@](C)(CC[C@H]4C(C)(C)CCC[C@]34C)[C@@H]1C[C@H](C1=CC(=O)O[C@H]1OC(C)=O)O2` gave OX1R antag-1 -2, OX1R antag-2 51* and CHO parental Ca 46*.
CCOC(=O)c1ccc(NC(=S)N2CCSC2c2ccc(Br)cc2)cc1 (centres undefined) was read as CHO-K1 Ca antag 16, M1 PAM parental -6, M1 ag parental 6, OX1R antag-1 4, OX1R antag-2 55* and CHO parental Ca 46*.
For CCCCOc1ccc(S(=O)(=O)Nc2cccnc2)cc1 the results were CHO-K1 Ca antag 6, M1 PAM parental 2, M1 ag parental 30*, OX1R antag-1 15, OX1R antag-2 7 and CHO parental Ca 39*.
Screening CCOC(=O)C1(C)CCCN(C(=O)c2cc(C)oc2C)C1 (centres undefined) returned CHO-K1 Ca antag -10, M1 PAM parental 22 and M1 ag parental 3.
Screening CCOC(=O)c1ccc(NC(=S)NCCc2ccccc2F)cc1 returned CHO-K1 Ca antag 25*, M1 PAM parental -14, M1 ag parental 15*, OX1R antag-1 7, OX1R antag-2 -13 and CHO parental Ca 8.
Screening O=C(NNC(=O)c1ccccc1O)c1ccc(Cl)c(S(=O)(=O)N2CCc3ccccc32)c1 returned CHO-K1 Ca antag 40*, M1 PAM parental -11, M1 ag parental 10, OX1R antag-1 62*, OX1R antag-2 40* and CHO parental Ca 57*.
Screening O=C(Nc1ccc2c(c1)OCCO2)C(c1ccnc2ccccc12)N1CCN(C/C=C/c2ccccc2)CC1 (centres undefined) returned CHO-K1 Ca antag -17, M1 PAM parental -5 and M1 ag parental 0.
Screening O=[N+]([O-])c1cnccc1Nc1ccccc1 returned CHO-K1 Ca antag -20, M1 PAM parental 15, M1 ag parental 0, OX1R antag-1 58*, OX1R antag-2 -7 and CHO parental Ca -2.
`O=C1C2C3C=CC(C3)C2C(=O)N1c1ccc(N2CCN(c3ccccn3)CC2)c([N+](=O)[O-])c1` (centres undefined) gave CHO-K1 Ca antag 20, M1 PAM parental -13, M1 ag parental 14, OX1R antag-1 45, OX1R antag-2 29 and CHO parental Ca 63*.
`COc1ccc(NS(=O)(=O)c2ccc(-c3coc(C)n3)cc2)cc1OC` gave CHO-K1 Ca antag 50*, M1 PAM parental -29, M1 ag parental 20*, OX1R antag-1 27, OX1R antag-2 39 and CHO parental Ca 50*.
Screening Cc1cc(C)c(SSc2nnnn2-c2ccccc2)c(C)c1 returned CHO-K1 Ca antag 3, M1 PAM parental -5 and M1 ag parental 0.
For CN(C)c1ccc(-c2csc(C(O)c3ccc(F)c(F)c3)n2)cc1 (centres undefined) the results were CHO-K1 Ca antag 24*, M1 PAM parental -13 and M1 ag parental 35*.
For Fc1ccc(C2=CC(c3ccco3)n3ncnc3N2)cc1 (centres undefined) the results were CHO-K1 Ca antag -4, M1 PAM parental 13, M1 ag parental 5, OX1R antag-1 18, OX1R antag-2 -10 and CHO parental Ca 4.
